Screening data as filed in PubChem.
In the library only some 4.8% were active in any assay of this set; here they are far more common.
HSF1 inh – HSF1 inhibition; NIH3T3-HGL HSE-luciferase, MG132-induced, luminescence 8 h; active compounds read low; activity change, negative = inhibition, % at 7.5 µM (by protocol); hit rate 0.77% among 300,000; AID 2098;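 active = more than half of replicate wells show activity change below -50%, luminescence cut by over half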;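 also: luciferase reports HSF-1 transcriptional activity via heat shock element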
T cruzi repl – blocks replication of Trypanosoma cruzi | T. cruzi beta-gal in NIH3T3, luminescence, 90 h | inhibition, % (no concentration beside the values) | hit rate 1.4% among 300,000;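 active = mean inhibition across valid replicates above about 55%, limit read from the data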;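 also: signal also drops with host cell toxicity which is not excluded here; higher percent means less beta-gal luminescence so fewer parasites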
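Test system: β-gal T. cruzi (Tulahuen C4) inside NIH/3T3 cells / Quantity: 5,000 cells/well / Measured by: luminescence from GalScreen with 0.05% NP40, read after 60 min / Medium: DMEM plus 2% FBS / Measure: parasite load inhibition, % / Reagent: Tulahuen C4 trypomastigotes, 5000/well / Schedule: co-culture of at least 90 h after 3 h attachment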
697 NFkB inh – lowers PMA/ionomycin-induced NF-kB signal in 697 B cells | inhibition, % at 4 µM | AID 435022 | 697 B-cell NF-kB luciferase reporter, 16 h | hit rate 0.33% among 330,000; in the data active = inhibition above about 35%
GPR7 antagonist – blocks human GPR7 receptor signaling; P48145; GPR7-expressing cells, fluorescence antagonist assay; inhibition, % at 4.4 µM; hit rate 1.1% among 290,000; in the data active = inhibition above about 16%, passing the limit was not always enough;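 also: cells stimulated with the agonist NPW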
Target sequence (P48145 whole entry, looked up): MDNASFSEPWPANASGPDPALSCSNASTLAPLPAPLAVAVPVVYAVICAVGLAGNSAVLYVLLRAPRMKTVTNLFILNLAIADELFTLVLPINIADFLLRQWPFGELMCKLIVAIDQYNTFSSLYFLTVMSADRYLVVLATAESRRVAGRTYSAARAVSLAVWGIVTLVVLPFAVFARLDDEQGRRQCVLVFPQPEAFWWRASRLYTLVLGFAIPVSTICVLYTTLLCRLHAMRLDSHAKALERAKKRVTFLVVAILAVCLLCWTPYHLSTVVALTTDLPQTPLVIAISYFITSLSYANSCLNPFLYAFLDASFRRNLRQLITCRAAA
HSF-1 act – increases HSF-1 driven luciferase reporter signal; NIH3T3-HGL HSF-1 luciferase reporter, MG132, 8 h; 100% = twice DMSO control signal; activation, % at 9 µM; hit rate 1.7% among 300,000; AID 504408;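 active = mean replicate activation of at least 50% with a set share of replicates each reaching 50%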
Jurkat NFkB inh – inhibitors of the PMA/ionomycin-induced NF-kB reporter in Jurkat cells; PMA/ionomycin-induced NF-kB luciferase reporter, luminescence; inhibition, % at 4 µM; hit rate 0.53% among 330,000; in the data active = inhibition above about 50%
Jurkat NFkB conf – inhibitors of the PMA/ionomycin-induced NF-kB reporter in Jurkat cells, retest | inhibition, % at 4 µM | shares compounds with Jurkat NFkB inh | Jurkat NF-kB luciferase, 16 h | hit rate 27% among 2,700;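 active = inhibition reaching about 45% at 4 µM in either replicate, limit read from the data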
A number is an active result; 0 = inactive; - = not tested or not shown.

SMILES	HSF1 inh	T cruzi repl	697 NFkB inh	GPR7 antagonist	HSF-1 act	Jurkat NFkB inh	Jurkat NFkB conf
CCOC(=O)COc1cccc2c(=O)n(CC(=O)NCc3ccc(F)cc3)ccc12	0	0	0	0	0	72	53
CCCN1CCC(=NNc2ccc(S(=O)(=O)N3CCOCC3)cc2[N+](=O)[O-])CC1	0	0	0	0	0	64	0
COc1ccc(CC(=O)NCC2CCCN(Cc3cccc(C(F)(F)F)c3)C2)cc1 (stereo not given)	0	0	0	0	0	0	-
Cc1ccc(C)c(CN2CCN(c3ncccn3)CC2)c1	0	0	0	0	0	0	-
COc1ccc(C(=O)Nc2c(C(C)(C)C)nn(C)c2C(C)(C)C)cc1	0	0	0	0	0	0	-
CCC(=O)N1CCc2cc(OC)c(OC)cc2C1COc1ccc(F)cc1 (stereo not given)	0	0	0	0	0	64	0
COc1cnc(-c2ccccn2)nc1Sc1ccc(Cl)cc1	0	0	0	0	0	0	-
CCC(C)(C)C1CCC2(CC1)NC(=O)N(CC(=O)NCCc1c[nH]c3ccccc13)C2=O (stereo not given)	-	-	0	-	-	0	-
COc1ccc(-c2nc(N)ncc2-c2ccc(OC)c(OC)c2)c(O)c1	0	0	0	0	0	0	-
COc1ccc(-c2nnc(SCC(=O)Nc3ccccc3OC)o2)cc1	0	0	0	0	0	0	0
CC(=O)c1ccc(NC(=O)COC(=O)CC2CC3CCC2C3)cc1 (stereo not given)	-	-	0	-	-	0	-
Cc1nc(Sc2nnnn2C)c2c3c(sc2n1)CCC3	-	-	0	0	-	64	53
COc1ccc(NC2=C(Cl)C(=O)N(CCc3ccccc3)C2=O)c(OC)c1	0	0	0	0	0	0	-
COc1ccccc1CNS(=O)(=O)c1ccc(-c2cc(C)no2)cc1	0	0	0	0	0	60	48
Cc1ccc(CNC(=O)Cc2ccc(-c3ccccc3)cc2)cc1	0	0	0	0	0	63	0
CCOC(=O)c1cc(NC(=O)Nc2ccccc2Cl)c(C)nc1C	0	0	0	0	0	0	-
COc1cc(C(=O)Nc2ccc3c(c2)CCN3C(C)=O)cc(OC)c1OC	0	0	0	0	0	68	0
O=C(Nc1nc2ccccc2[nH]1)c1cccc(F)c1	0	0	0	0	0	0	0
O=C(Nc1ccc(Oc2ccccc2)nc1)C1CCCCN1Cc1ccco1 (stereo not given)	0	0	0	0	0	53	0
CC(C)C(NC(=O)OCc1ccccc1)C(=O)NCc1ccc(C(=O)O)cc1 (stereo not given)	0	0	0	0	0	0	-
CCN(CC)CCNC(=O)c1ccc2c(c1NCCO)C(=O)c1ccccc1C2=O	0	0	0	0	0	86	47
Cc1ccc(C)c(C(=O)CN2C(=O)NC3(CCC(C)CC3)C2=O)c1 (stereo not given)	0	0	0	0	0	64	0
Cc1cccc(C(=O)N[C@H](C(=O)Nc2nc3ccccc3[nH]2)C(C)C)c1	-	0	0	0	-	60.1	0
NC(=O)c1ccccc1NC(=O)/C=C/c1ccc(Cl)cc1	0	0	0	0	0	0	0
CCOC(=O)c1c(C)[nH]c(C(=O)N/N=C/c2ccc(Br)cc2)c1C	0	0	0	0	0	79	0
SMILES	HSF1 inh	T cruzi repl	697 NFkB inh	GPR7 antagonist	HSF-1 act	Jurkat NFkB inh	Jurkat NFkB conf
Cc1ccc(-c2cn(-c3ccccc3)c(SCC(=O)NC3CCS(=O)(=O)C3)n2)cc1C (stereo not given)	0	0	0	0	0	0	0
COc1ccc(NS(=O)(=O)c2cc(NC(=O)c3ccc(=O)[nH]c3)ccc2N2CCCC2)cc1	0	0	0	0	0	63	0
COc1ccc(-c2cc(-c3ccccc3O)[nH]n2)cc1OC	0	0	0	0	106	0	0
Nc1nc(Cl)nc2c1ncn2[C@@H]1O[C@H](CO)[C@@H](O)[C@H]1O	0	0	0	0	0	0	-
O=c1cc(-c2ccccc2)[nH]c2cc(Cl)ccc12	0	0	0	0	0	65	61
Cc1ccc(NC(=O)CN(C)CC(=O)N(C)Cc2ccccc2)cc1	-	-	0	-	-	0	-
O=C(NC(=S)Nc1ccc(N2CCCCC2)cc1)c1cccs1	0	0	0	0	0	0	0
COc1ccc(OC)c(S(=O)(=O)N2CCC(C(=O)NCc3cccnc3)CC2)c1	0	0	0	0	0	0	-
CCN(CCCNC(=O)C1CCC(=O)N1Cc1ccc(C)cc1)c1cccc(C)c1 (stereo not given)	0	0	0	0	85	57	0
CC(C)c1onc(C(=O)N(C)Cc2ccccc2)c1[N+](=O)[O-]	0	0	0	0	0	0	-
Cc1c(C)c2ccc(OS(C)(=O)=O)c(C)c2oc1=O	0	0	0	0	0	0	-
CCOC(=O)C(C)Oc1cccc2c(=O)n(CC(=O)NCc3ccc4c(c3)OCO4)ccc12 (stereo not given)	0	0	0	0	0	52	54
O=C(Nc1ccc2ccccc2c1)c1cccc([N+](=O)[O-])c1	0	0	0	0	0	0	-
CN(C(=O)COC(=O)CNC(=O)c1cccs1)c1c(N)n(Cc2ccccc2)c(=O)[nH]c1=O	-	-	0	-	-	0	-
CCOc1cccc(Nc2ccc([N+](=O)[O-])cn2)c1	0	0	0	0	0	0	-
CCCCCCCCn1cnc2c(N)c(C)c(C)cc21	0	0	0	0	0	75	0
COc1ccc(-c2[nH]ncc2CN(C)CC2CCCCO2)cc1F (stereo not given)	0	0	0	0	0	0	-
COC(=O)Nc1ccc(S(=O)(=O)N2CCCc3ccccc32)cc1	0	0	0	0	0	61	56
Cc1cc(NC(=O)CSc2nncn2N)no1	0	0	0	0	0	0	-
Cc1nc(-c2ccc(NC(=O)c3ccc(Br)o3)cc2)cs1	0	0	0	0	52.8	0	0
CCc1ccc2nc(SCC(=O)Nc3ccccc3N3CCOCC3)c(C#N)cc2c1	0	0	0	0	0	67	0
CCOc1ccc(Br)cc1C1=CC(=O)C[C@H](c2ccc(OC)cc2)C1	-	-	0	-	-	64.9	0
O=C(COC(=O)Cn1cnc2ccccc21)Nc1ccc2c(c1)C(=O)c1ccccc1C2=O	0	0	0	0	0	0	-
Cc1cc(C(=O)Nc2ccccc2C(=O)O)ccc1NC(=O)COc1ccccc1Cl	0	0	-	0	0	-	-
COc1ccc(NC(=O)COC(=O)CCCN2C(=O)c3ccccc3C2=O)cc1Cl	0	0	0	0	0	0	-
CCCCNC(=O)N(c1c(N)n(Cc2ccccc2)c(=O)[nH]c1=O)C1CCCC1	0	0	0	0	0	0	-
CCOc1cccc(/C=N/Nc2ccc(S(=O)(=O)N(CC)CC)cn2)c1O	0	0	0	0	0	60	0
